Assay results reported in the EternaBench riboswitch data.

System: MS2 coat protein
Experiment: apparent Kd, MS2 coat protein; higher = weaker binding; RNA-MaP array; FMN 200 µM where present
Summary of the method: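 SNAP-549-labelled MS2 coat protein, doubled from 0.7 or 1.5 nM to 3 µM, was titrated over designs transcribed by stalled E. coli RNA polymerase on Illumina sequencing-chip clusters. Titrations were run without and then with constant ligand in 100 mM Tris-HCl pH 7.5, 80 mM KCl, 4 mM MgCl2, BSA, DTT, yeast tRNA and Tween-20. The apparent Kd is the median of filtered per-cluster fits to green signal normalised to red-channel RNA signal and control-cluster median Fmax.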

[1] = designed as: OFF switch for flavin mononucleotide, no ligand
[2] = ligand present: flavin mononucleotide, designed as: OFF switch for flavin mononucleotide
[3] = designed as: ON switch for flavin mononucleotide, no ligand
[4] = ligand present: flavin mononucleotide, designed as: ON switch for flavin mononucleotide

| Sequence | apparent Kd [1] | apparent Kd [2] | apparent Kd [3] | apparent Kd [4] |
| --- | --- | --- | --- | --- |
| GCAUCCAAUGUGAGGAUAUACCUCUGGAUACAUAGGUAGAAGGCACAUGAGGAUCACCCAUGUUCCUAGGAUGC | 44.6 nM | 222 nM | – | – |
| CUAUUUAAGCAGAAGGCGUGGGAGAGAUUCACACGAGGAUAUGCGAUAACGGCGUAUGACAUGAGGAUCACCCAUGUACGUGCG | – | – | 5.83 nM | 4.91 nM |
| AAGGAUAGAGGAUAUACAUAGAUACAGAUUCAUGUAAUCCUACAUGAGGAUCACCCAUGUAGAAGGCUAUCCUA | 15.8 nM | 58.3 nM | – | – |
| CUUUUAUAAUAGAAGGUAGACUUUAAGUGGAUCACCCAUGUGUUGGUACUAAGGAUAUGUAGUAACAUGAGGAUCACCCAUGUU | – | – | 20.5 nM | 16.9 nM |
| UAACCAGUCCAGAAGGUGACGUCUGAAACUAGUCAAGGAUAUGGGUUGGUCCACGGUCGGCUACAUGAGGAUCACCCAUGUACC | – | – | 32.8 nM | 8.33 nM |
| UGAUAGGACAGAGGAUAUACGUAUAAAUAUCCUUACAUGAGGAUCACCCAUGUAGAAGGCUGUCCUAUCUAAGUCGGAAACGAC | 5.96 nM | 10.3 nM | – | – |
| AUAGGCCUAGGAUAUACAUGAGGAUCACCCAUGUUAAUACUUCAAUCAAGUUAAUAGUGUAGAAGGAGGAAUAA | 27.6 nM | 32.4 nM | – | – |
| UAGGACUACGUAGGAUAUUAAAUCAUGUACUACAUGAGGAUCACCCAUGUUAAUUUAUCAUCAGCUGAGAAGGACGUGGUAAAU | – | – | 104 nM | 61.7 nM |
| GGACCGCGUAGAAUUAGCGGCCGGCAGGAUAUGACAUGAGGAUCACCCAUGUGAACUCCAUUGGGUCAGAAGGGCCACGACACA | 20.6 nM | 96.4 nM | – | – |
| CCUAUGUGAGGAUAUGUCUGGUCUUCUUUUGUUUUUUACAGACAGAAGGCACAUGAGGAUCACCCAUGUCAGAC | 16.8 nM | 24.4 nM | – | – |
| UGUCGGAGCAGAGGAUAUUACAUGAGGAUCACCCAUGUAUGAACCAAUAGCUGGAACCAGCAAUGUAAGAAGGCUGCUCCGACA | 14.2 nM | 160 nM | – | – |
| ACAUGAUAUGUAGGAUAUCACAUUAAUUGAUUAAUAAUUGAAUAUAGGAUUUGAGAAGGACAUUUACAUGAGGAUCACCCAUGU | 17.6 nM | 13.1 nM | – | – |
| GUCUUGUCAGGAUAUCUUACAUAACAAUCGUAGUUACAAUUGGAGAAGGGACAUGAGGAUCACCCAUGUUAGCC | 18.7 nM | 21 nM | – | – |
| ACUGGUCGAGGAUAUACAUUCGUGCUUCGGCACGUAAGGUCACAUGAGGAUCACCCAUGUAGAAGGCGACCAGU | 40.1 nM | 207 nM | – | – |
| UGGUACAUCAUAGGAUAUCGUGUGUAAACAUGAGGAUCACCCAUGUCAUCCGAGAGUAUAUCGACCGAGAAGGGUGAUGUACCU | – | – | 24.1 nM | 33.3 nM |
| CGCAAGUCAGGAUAUUCGACUGGUAAAUCUGUGGAUCAGUAGGAGAAGGGACAUGAGGAUCACCCAUGUUUGUU | 28.6 nM | 31.9 nM | – | – |
| AAUGGCGUGAUAAUGCUAAUUAAAACAUGAGGAUCACCCAUGUAGGAUAUCCUACCGAAAUGGUAGGAGAAGGACAAGCAAUGA | 44.1 nM | 46.6 nM | – | – |
| UUCCGGCGUGUAGGAUAUGGAUCCGAUUAGGAUCCAGAAGGACAUGAGGAUCACCCAUGUACAUGUAAACAGUCAUCACCGGAG | 7.36 nM | 11.4 nM | – | – |
| AUUGUAUGGGAAGGAUAUAGAAUAUUAUUUUAACAUGAGGAUCACCCAUGUAACCUUAUGUGUAGCUAGAAGGUCCGUUUGUUA | 308 nM | 409 nM | – | – |
| AAUAUGUUGCAGAAGGUUAUUUUUAUAACGUGCCACUUGACAUGAGGAUCACCCAUGUAAUUGAUGAAGGAUAUGCAAUAUAUU | 6.46 nM | 6.34 nM | – | – |
| AAGAAACAUGAGGAUCACCCAUGUAAGAUAAACACAGGAUAUGCGAAUAAAAUAAAUAAAGCAGAAGGGUGAAGAA | – | – | – | 16.7 nM |
| CACACAUGUGGAGGAUAUGUAGUUAACAUAAGCGCAGAAGGCCACAUGAGGAUCACCCAUGUCCGGCAUUAGCCGAUGUUGAUC | 108 nM | 397 nM | – | – |
| GUCACACACCGCUCCGUGUCUGACAUGAGGAUCACCCAUGUGAGAAGGUAGCGUCGCAGUGACGUUAAGGAUAUCACGUACAGA | 4.81 nM | 5.2 nM | – | – |
| GGAUGACAAAGUCAUCCUUAACGAACAUGAGGAUCACCCAUGUAGGAUAUGCAACUCAAAGAGUUGCAGAAGGACAUGUGCCUU | 35.9 nM | 238 nM | – | – |
| GUGGUGCAUAUACGUGGAGGUACAUGAGGAUCACCCAUGUAAGAGGAUAUGCGGAUACUAGCUCAGCAGAAGGCUUACAAAUGA | 13.1 nM | 51.5 nM | – | – |
| AAAAAUGGAGGAUAUACAUGAGGAUCACCCAUGUGUGACUAUACUAUGCGCUCUUCAGGUAGAAGGCCAAAAAA | 28.4 nM | 39.4 nM | – | – |
| CACUCACAUGAGGAUCACCCAUGUCCUAGCAGGUCAGGAUAUAGCUCGGAUGCGUUCAGUCUAGAAGGGACACGUU | – | – | 156 nM | 111 nM |
| CUUGUGUUAGGAUAUGCGCCCUGCAAAAGCAGAGCCAGAGAGCAGAAGGAACAUGAGGAUCACCCAUGUGUGAC | 67.5 nM | 61.3 nM | – | – |

| Sequence | apparent Kd [1] | apparent Kd [2] | apparent Kd [3] | apparent Kd [4] |
| --- | --- | --- | --- | --- |
| CCUUUGUCAGGAUAUCAGAACACGCCCGUAGGGAGUGCAAAUGAGAAGGGACAUGAGGAUCACCCAUGUACAGA | 33.2 nM | 114 nM | – | – |
| UACAUCUCGUAAGGAUAUACACGAGAUUCAAGUGUAGAAGGUACUAACAUGAGGAUCACCCAUGUAUACAUGGAUAAUAGAUAU | – | – | 91.6 nM | 59.7 nM |
| CGGCAAUGACGAGGAUAUAGACAUGAGGAUCACCCAUGUAACAGUAUUACAGGGCGUCUUCUCGGCUAGAAGGCGUUCUAUGCC | 59.4 nM | 62.6 nM | – | – |
| GUUUUGGUAGGAUAUACAUGAGGAUCACCCAUGUCCCACCCGUUACCUAUGACCAUAUGUAGAAGGACCAUUUG | 22.2 nM | 28.2 nM | – | – |
| CUUUCGUGAGGAUAUCAGUAGUAAAAAUAUAAAAUUACUACUGAGAAGGCACAUGAGGAUCACCCAUGUUCCUC | 26 nM | 150 nM | – | – |
| UUUAAGGAAGGAUAUACAAUAUAAAUAAUAUCCUCAUUAUUACAUGAGGAUCACCCAUGUAGAAGGUCCAAUUU | 118 nM | 368 nM | – | – |
| UUGAUUUUGUAAGGAUAUACUCUGUGAUGAAGAGUAGAAGGUACUUACAUGAGGAUCACCCAUGUUUAACGAGAUACUAAUCGU | – | – | 62.8 nM | 31.3 nM |
| CAGUACUGAGGAUAUACAUGAGGAUCACCCAUGUAUCCUAGCUAGGAAACUAGCAAAUGUAGAAGGCAGUACUG | 62.5 nM | 458 nM | – | – |
| UAUAUUAUUAUAGGAUAUGGAUAUGAUGCAUAUCCAGAAGGGUGAUUAUAAUAUAAUCUAUACAUGAGGAUCACCCAUGUUUAU | – | – | 216 nM | 78.5 nM |
| UUUAUGUCAGGAUAUGAUUAGAUCUACUUUUGUAGAUCUAAUCAGAAGGGACAUGAGGAUCACCCAUGUUUUUU | 44.8 nM | 252 nM | – | – |
| CCGGAAAUGUAGGAUAUAGGAGUCGAUAGACACCUAGAAGGGCAUACAUGAGGAUCACCCAUGUGUCCUACCGG | 13.7 nM | 15.8 nM | – | – |
| GGAAAUCAUGUAGGAUAUGCAUGGCGAAGCUACGCAGAAGGACAUGAGGAUCACCCAUGUUAUAGCGUCCGAUAAAGGAUGCAA | 117 nM | 164 nM | – | – |
| ACAAGAUCAGGAUAUACAUGAGGAUCACCCAUGUUUAUCAAAAAAAAACUUUCUUUAUGUAGAAGGGAUCUUGU | 13.8 nM | 13.6 nM | – | – |
| AAAGACAUGGUGCAGGAUAUAUUAAUAGUCACAUGAGGAUCACCCAUGUUCAGAUAUCUGAACGAGUAGAAGGGCGAUGAAAAAA | – | – | 602 nM | 589 nM |
| AGCAGACGAGGAUAUAGAUUAAAUGACAUGAGGAUCACCCAUGUGAUCGAUCUAUUUUAUUUAGAAGGUGUCUGCU | 18.1 nM | 32.3 nM | – | – |
| CCUCCCUGAGGAUAUCCACCCUCAUACAUGAGGAUCACCCAUGUUCAACCCUGGGUUCCCGGAGAAGGCAGAUUUC | 115 nM | 134 nM | – | – |
| GGAGAUACAUGAGGAUCACCCAUGUAGGAUAUCGGGUAUAUAUAUGGCGAAAGCCAUAUAUAUACCGAGAAGGGCGUACACACC | 8.59 nM | 8.11 nM | – | – |
| UGGUACUAGGGAGGAUAUGGGAAGAUACAUGAGGAUCACCCAUGUUCAAGAAUGCCGAGAGGCAACUAGAAGGCCCUAGUACCU | – | – | 928 nM | 46.2 nM |
| UGGUACUAGGGAGGAUAUGGGAAGAUACAUGAGGAUCACCCAUGUUUAAGAAUGCCGAGAGGAAACUAGAAGGCCCUAGUACCU | – | – | 279 nM | 13.8 nM |
| GGGUACAUCGGAGGAUAUCAUGUAAAUACAUGAGGAUCACCCAUGUCGAUGGAGACAUCGGAGAUUGAGAAGGCCGAAGUACCG | – | – | 214 nM | 8.99 nM |
| GUGCGGUGAGGAUAUACGUAGGUACAGAUCUGUGUGUUCCUACAUGAGGAUCACCCAUGUAGAAGGCAUGGCAC | 49.6 nM | 136 nM | – | – |
| GCGGAGGGUACAGGAUAUCGUCCUUAGUUGGUACGAGAAGGGUAGCGCUGCCACAUGAGGAUCACCCAUGUGCCCAAACUAAAA | – | – | 159 nM | 201 nM |
| AUGAGAAAAGCAGGAUAUCUAUUGUCUCAGAAACAUGAGGAUCACCCAUGUAGAGAAGGGCUAAGACUGACUCUUCGGAGUUGA | 10.6 nM | 9.46 nM | – | – |
| UGCACAUGAGGAUCACCCAUGUAUUGUUCGGUUAAUAGAAGUGAGGAUAUGCUUAAAAUAAGGUAGCAGAAGGCACUGGGUUCA | – | – | 27.8 nM | 29.6 nM |
| UUCCAGCUUGUCAGGAUAUACUUAGGGUAAUCAGAGUAGAAGGGACAUGAGGAUCACCCAUGUGACGCUUGAGC | 65.2 nM | 118 nM | – | – |
| CCGGAAACGGGUAGCUGUACAUGAGGAUCACCCAUGUGAUCAUAGGAUAUGGAUCCUAAUUGGAUCCAGAAGGAUGUCAGCUAC | – | – | 163 nM | 580 nM |
| GAAGCACGCAUUAACAUGAGGAUCACCCAUGUCAAAAGACGUGAGGAUAUGGAUCUGAAGAAGAUCCAGAAGGCACUGUGCUAA | – | – | 7.39 nM | 5.59 nM |
